Assay results as given in ChEMBL document CHEMBL1142954, “Metabolically stabilized benzothiazoles for imaging of amyloid plaques” (J Med Chem, 2007).

Assays:
[1] = Lipophilicity, log P of the compound; type: physicochemical; details: octanol/water
In short: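 Octanol–PBS partition (log Poct/PBS) measured on the N-11C-labeled radiotracers.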

[2] = test system: Mus musculus; assay: Ratio of drug uptake in iv dosed Balb/C mouse brain at 2 to 30 mins; type: ADME, organism-based; details: in vivo
In short: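 Wild-type mice received the 11C-labeled tracers i.v. Brain uptake was measured as %ID/g at 2 and 30 min post-injection, and the 2 min/30 min ratio was taken. Means ± sd, n = 4-5.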

[3] = test system: Plasma; assay: Metabolic stability in Balb/C mouse plasma assessed as radioactivity; type: ADME, cell-free
[4] = Displacement of [3H]PIB from human A-beta-40 peptide
In short: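 Competition binding against [3H]PIB using precipitated synthetic Aβ(1-40) peptide aggregates. Ki derived from competition data.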

Row | Compound | logP [1] | Ratio [2] | t1/2 [3] [min] | Ki [4] [nM]
1 | Cc1cc(-c2nc3cc(F)ccc3s2)ccc1N[11CH3] | 2.93 | 6.3 | 14.3 | 8.4
2 | [11CH3]Nc1ccc(-c2nc3cc(F)ccc3s2)cc1Cl | 2.81 | 9.8 | 22.1 | 3.4
3 | [11CH3]Nc1ccc(-c2nc3ccccc3s2)cc1F | 3.05 | 3.1 | 8.4 | 6.8
4 | [11CH3]Nc1ccc(-c2nc3cc(F)ccc3s2)cc1Br | 4.18 | 2.5 | 7.2 | 1.3
5 | Cc1cc(-c2nc3ccccc3s2)ccc1N[11CH3] | 3.36 | 2.8 | 7.5 | 4.4
6 | [11CH3]Nc1ccc(-c2nc3cc(F)ccc3s2)cc1 | 3.27 | 2.5 | 6.8 | 12.4
